KLF5 inh: inhibitors of KLF5 expression. DLD-1 KLF5 promoter-luciferase reporter, luminescence. AID 1700. inhibition, % at 5 µM. 290,000 tested, 0.23% active;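 active = inhibition above a per-plate limit of that plate's mean compound inhibition plus 3 SD, cut at about 60% in these data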;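 note: 0% = DMSO wells and 100% = LY294002 at 200 µM; higher means less KLF5 promoter-driven luciferase light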
Bfl-1 A1 inh: inhibitors of the anti-apoptotic protein A1, read as caspase activation. MEF A1-2A-BIM cells, Caspase-Glo 3/7 luminescence, 3 h; percent of clofoctol response, vehicle zero. caspase activation, % (concentration not given with the values). 330,000 tested, 0.066% active. AID 2462;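 active = over half of replicate activation scores above 10%, or exactly half above 10 with the replicate mean above 10; inconclusive = replicate mean below 10 yet half the replicates above 10; inactive = over half of replicates below 10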
Beta apoptosis: blocks beta cell apoptosis. protection from apoptosis, % (no concentration beside the values). 300,000 tested, 0.8% active. INS-1E cytokine-induced death, ATP luminescence, 48 h; percent of positive-control rescue, neutral wells zero;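 active = Every replicate reaches about 75%, or at least half do and their mean reaches it too, limit read from the data; inconclusive = At least half of replicates reach the limit but their mean does not; inactive = Under half of replicates reach the limit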;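 note: 0% = cytokine-treated negative control wells and 100% = positive control rescue; higher means more ATP so stronger rescue from cytokine killing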
HIF act: HIF pathway transcriptional activation; U2OS HRE-luciferase reporter, luminescence; normalized: DMSO 0%, desferrioxamine 100%; 300,000 tested, 0.32% active; activation, % at 7.5 µM (by protocol); AID 1910;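 active = mean activation of at least 10% of the iron chelator positive control signal, with at least half of replicates also reaching 10%; inconclusive = mean and replicate majority disagree about reaching 10%; inactive = mean and most replicates under 10%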
T cruzi repl: T. cruzi replication inhibition; T. cruzi beta-gal in NIH3T3, luminescence, 90 h; inhibition, % (test concentration not listed); 300,000 tested, 1.4% active; AID 1885;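 active = mean inhibition across valid replicates above about 55%, limit read from the data; inconclusive = mean below that limit but half or more replicates reach it; inactive = mean below it, under half of replicates reach it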;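 note: signal also drops with host cell toxicity which is not excluded here; 0% = plate median of DMSO wells and 100% = zero luminescence signal; higher percent means less beta-gal luminescence so fewer parasites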
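Incubation – ≥90 h infection period, 3 h prior cell attachment · System – NIH/3T3 fibroblasts plus reporter T. cruzi · Doses – compound pinned at 50 nL/well, DMSO · Read-out basis – percent inhibition of parasite-derived β-gal signal · Signal – luminescent β-galactosidase signal after 60 min lysis · Also added – 5000 T. cruzi trypomastigotes/well · Medium – Low-serum DMEM with 2% FBS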
An asterisk follows results filed as active; u = inconclusive; x = no result shown. Hits are enriched below; roughly 2.3% of the tested compounds scored in any of these assays.

SMILES	KLF5 inh	Bfl-1 A1 inh	Beta apoptosis	HIF act	T cruzi repl
Cc1ccc(C)c(N(CC(=O)NC2CCCC2)S(=O)(=O)c2ccccc2)c1	0.8	0.1	x	-0.3	5.1
O=C(CCNS(=O)(=O)c1ccc(Br)cc1)NCCCSc1ccccc1	x	0.7	-1.4	x	x
Cc1ccc([N+](=O)[O-])cc1S(=O)(=O)Nc1ccc(C(=O)N2CCN(C(=O)c3ccco3)CC2)cc1	x	-1.0	1.2	x	x
O=c1c2ccc([N+](=O)[O-])cc2ncn1CCOc1ccccc1	-21.3	1.3	3.6	0.4	65.9*
COc1ccc2nc(N(CCN(C)C)C(=O)c3ccc4c(c3)OCCO4)sc2c1	-33.4	-0.6	-7.2	2.5	64.5*
COc1ccc(CCNC(=O)CCOc2ccc(C)cc2)cc1OC	-16.5	6.1*	-5.2	0.0	-10.2
CN(C)CC(=O)N1c2ccccc2CCc2ccc(NC(=O)c3ccc(N)cc3)cc21	1.0	0.3	0.5	0.0	18.1
CC(=O)Nc1sc2c(c1-c1nc3ccccc3s1)CN(C(C)C)CC2	x	0.9	96.7*	x	x
COC(=O)c1ccc(-c2noc(CN(Cc3ccncc3)CC3CCCO3)n2)cc1 (centres undefined)	-7.3	0.2	-4.6	-0.3	57.1*
CCOC(=O)c1c(C)n(C)c2ccc(OCC(O)CN3CCN(C)CC3)cc12 (centres undefined)	-26.1	-0.2	-3.2	x	26.2
O=C(N[C@H](Cc1cc(=O)[nH]c2ccccc12)C(=O)O)c1ccc(Cl)cc1	-23.7	-1.7	-0.4	-0.1	-2.2
COC(=O)N/N=C/c1ccc([N+](=O)[O-])o1	-6.0	0.2	0.6	-0.6	54.7*
Cc1ccc2nc(/C(C#N)=C\c3ccc([N+](=O)[O-])o3)[nH]c2c1	1.2	0.3	101.9*	-0.7	66.7*
Cc1ccccc1C(C)NS(=O)(=O)c1ccc2c(c1)OCCO2 (centres undefined)	x	0.5	-3.0	x	x
Fc1ccc(-n2nnc(-c3cccnc3)n2)cc1	-81.4	-6.5	-0.8	3.7	-16.4
O=C(COc1ccccc1)NCC(=O)N1CCCCCC1	x	0.3	-0.9	x	x
Cc1ccc(C(=O)N(CCC2=CCCCC2)c2c(N)n(Cc3ccccc3)c(=O)[nH]c2=O)o1	x	1.7	0.1	0.6	3.2
Cc1ccc(C2c3c(C)nn(-c4ccc([N+](=O)[O-])cc4)c3N=C3C(=O)Nc4ccccc4N32)cc1 (centres undefined)	-2.6	0.2	23.3	-1.8	64.9*
CN(Cc1ccc(C(C)(C)C)cc1)C(=O)c1ccc2c(=O)n3c(nc2c1)CCC3	x	0.0	-1.8	1.3	14.1
C/C(=N\Nc1cccc2cccnc12)c1ccccn1	-85.6	0.4	4.7	-3.2	76.9*
CC(=O)c1c(C)oc2ccc(N(C(C)=O)S(=O)(=O)c3ccc(F)cc3C)cc12	-10.1	0.5	7.6	0.1	30.2
O=C(O)CCCCCN1C(=O)CSC1=S	44.9	-0.6	3.7	-2.7	39.1
CCCC(C)C(=O)Nc1nc(C)c(-c2csc(Nc3ccc(Cl)cc3)n2)s1 (centres undefined)	-35.2	-1.6	99.6*	0.7	50.7
CCn1c2ccccc2c2cc(CNCCCN3CCOCC3)ccc21	-4.2	0.2	2.7	1.0	60.7*
O=C(N/N=C\c1cc(Cl)ccc1O)c1ccc(S(=O)(=O)N2CCCCC2)cc1	9.1	-0.4	96.7*	44.5*	50.6
SMILES	KLF5 inh	Bfl-1 A1 inh	Beta apoptosis	HIF act	T cruzi repl
O=C(Nc1cccc(S(=O)(=O)Nc2ccc(Cl)cc2)c1)c1ccc(Cl)nc1	-8.3	-0.5	78.7*	0.1	-15.8
Cc1ccc2c(C)nc(Nc3nc(CSc4nc5ccccc5[nH]4)cc(=O)[nH]3)nc2c1	-24.7	0.4	90.1*	-1.1	27.6
CC1c2ccccc2SC(CCCN(C)C)c2ccccc21 (centres undefined)	2.1	0.5	3.3	0.9	54.7*
Cc1c(C(=O)Nc2ccc(-c3nnc4n3CCCCC4)cc2)oc2c1ccc1ccccc12	-16.4	0.0	31.9	-0.1	55.9*
COc1ccc(CNC(=O)c2ccc(Cn3cc(Br)cn3)o2)cc1	-43.8	0.6	-8.4	-0.1	4.2
Cc1oc2cc3oc(=O)c(CCC(=O)NCCCN4CCOCC4)c(C)c3cc2c1C	-8.3	0.4	7.2	1.3	-12.0
Cc1ccc(-n2cc(CN3CCC(CO)(Cc4cccc(C(F)(F)F)c4)CC3)cn2)cc1	-29.1	-0.2	11.2	-0.2	60.6*
CCOC(=O)C1(CCOc2ccccc2)CCN(Cc2cccc(OC)c2OC)CC1	-7.6	0.1	x	-51.3	24.0
Cc1cc(C(=O)NC2CCCc3c2cnn3-c2ccc(C(C)(C)C)cc2)nn1C (centres undefined)	5.7	1.4	54.1	0.8	-1.2
Fc1ccc(C(CCCn2nnc(-c3cccnc3)n2)c2ccc(F)cc2)cc1	-10.5	-0.5	15.3	0.6	62.1*

High-throughput results as filed in PubChem BioAssay.
